tolC growth inh: growth inhibitors of E. coli tolC mutant, primary screen, strain BW25113 ΔtolC::kan, 384-well; 2.2% of 65,000 active; growth inhibition, % at 10 µM (by protocol); OD615; AID 573, 2007;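 active = growth inhibition at or above a cutoff equal to the mean over every tested compound plus 3 SD, cut at about 60% in these data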;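 note: growth measured after 20 h incubation at 37 °C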
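Test system: tolC-deleted E. coli BW25113 | Medium: LB with kanamycin 50 µg/mL | Compound dosing: Single concentration, 10 µM final per compound | Schedule: 37 °C, 20 h exposure | Measured by: OD at 615 nm | Evaluation: Percent growth inhibition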
CYP2C9 act: human CYP2C9 activators, primary screen, biochemical, luminescence; recombinant CYP2C9, luciferin-H conversion; stronger effect = higher value; factor 1 = untreated enzyme, 0 = blocked; activation factor at 5 µM; 1.4% of 96,000 active;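 active = activation factor of 2 or more for CYP2C9 at a 5 µM dose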;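 note: 0 = sulfaphenazole-blocked wells and 1 = vehicle-only wells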
E coli WT exp: growth inhibitors of wild-type E. coli, primary screen, strain BW25113, expanded library, OD600; OD600 absorbance; growth inhibition, % at 100 µM; 0.15% of 98,000 active;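 active = growth inhibition above about 50% at one test dose, limit read from the data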;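 note: growth measured after 20 h incubation at 37 °C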
CYP2C19 act: human CYP2C19 activators, primary screen, biochemical, luminescence; recombinant CYP2C19, luciferin-H EGE luminescence; stronger effect = higher value; 0 = fully inhibited enzyme, 1 = untreated enzyme; activation factor at 5 µM; 96,000 tested, under 10 active;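 active = activation factor of at least 2 at 5 µM in the primary screen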;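 note: 0 = wells with 2.5 mM tranylcypromine and 1 = vehicle-only wells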
Target sequence (P33261 whole entry, looked up): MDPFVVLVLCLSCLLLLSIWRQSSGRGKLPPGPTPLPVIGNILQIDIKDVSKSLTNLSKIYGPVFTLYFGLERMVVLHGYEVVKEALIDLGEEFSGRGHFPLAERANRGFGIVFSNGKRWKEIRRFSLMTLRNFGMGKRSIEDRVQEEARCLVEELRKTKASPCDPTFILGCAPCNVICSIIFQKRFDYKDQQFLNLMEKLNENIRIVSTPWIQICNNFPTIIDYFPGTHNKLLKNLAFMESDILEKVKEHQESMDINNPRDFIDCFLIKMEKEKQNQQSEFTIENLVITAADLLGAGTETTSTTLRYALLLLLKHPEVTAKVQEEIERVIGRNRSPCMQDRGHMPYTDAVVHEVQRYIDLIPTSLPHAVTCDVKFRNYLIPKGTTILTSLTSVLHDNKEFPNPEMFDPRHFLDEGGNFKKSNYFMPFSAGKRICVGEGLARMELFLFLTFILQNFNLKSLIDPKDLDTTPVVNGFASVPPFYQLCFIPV
CYP2C19 inh: blockers of cytochrome P450 2C19 activity – biochemical, luminescence, ADME assay, primary screen. inhibition, % at 5 µM. CYP2C19 Supersomes, luciferin-H EGE luminescence, 30 min. P33261. AID 778, 2007. 21% of 96,000 active;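 active = CYP2C19 inhibition above a set limit at 5 µM in the primary screen, cut at about 50% in these data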;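 note: plate controls were negative control wells for no effect and 2.5 mM tranylcypromine positive control for full effect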
CYP2C9 inhib: blockers of cytochrome P450 2C9 activity – biochemical, luminescence, ADME assay, primary screen | CYP2C9 Supersomes, luciferin-H conversion | 20% of 96,000 active | inhibition, % at 5 µM;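 active = blocking of liver enzyme CYP2C9 beyond about 50% at 5 µM, limit read from the data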
* marks the source's active call; other numbers are inactive results; . = not tested or not shown. A selection: hits, their analogues and other compounds. The true share with any hit is near 29%.

SMILES	tolC growth inh	CYP2C9 act	E coli WT exp	CYP2C19 act	CYP2C19 inh	CYP2C9 inhib
Cc1ccc(N2CCN(CC(=O)Nc3c(C(=O)C4CC4)oc4ccccc34)CC2)cc1	.	1	4	1.1	-12	0
NC(=O)c1ccc(-c2ccc(Br)cc2)o1	2	0.5	7	0.5	51*	46
CCOc1ccc2nc3c(cc2c1)CN(CCCO)C(=NCCOC)S3	33	0.2	1	0.3	67*	83*
CCOC(=O)c1cn(CC)c2cc(N3CCOCC3)c(F)cc2c1=O	100*	.	22	.	.	.
O=C(CCn1c(=O)sc2ccccc21)Nc1nccs1	-15	1.1	5	0.2	84*	-9
COc1ccc(C(=O)Cc2ccc(OC)c(OC)c2)cc1	.	1.2	-2	0.6	42	-17
COc1ccc(/C=C2\N=C3CCCCCN3C2=O)cc1OC	.	0.9	-4	1	-1	7
COc1ccc(-n2cnc3cc(NCc4ccccn4)ccc32)cc1	.	0.6	5	0.9	8	44
COc1ccc(S(=O)(=O)N2CCCN(Cc3cccc(F)c3)CC2)cc1	14	1.6	6	0.4	60*	-55

Assay outcomes deposited in PubChem by several laboratories.
